Reference: ChEMBL document CHEMBL3124841, “Discovery of vinyl sulfones as a novel class of neuroprotective agents toward Parkinson's disease therapy” (J Med Chem, 2014)
The source made the active and inactive calls. The calls are words filed in the database; no cut-off is given here.

Key:
Format in all cases: cell-based
[1] = molecular target: T1, Nuclear factor erythroid 2-related factor 2 (Mus musculus) (UniProt Q60795); assay: Induction of Nrf2 nuclear translocation in mouse CATH.a cells at 10 uM after 3 hrs by western blot analysis relative to control
T1 sequence (whole entry): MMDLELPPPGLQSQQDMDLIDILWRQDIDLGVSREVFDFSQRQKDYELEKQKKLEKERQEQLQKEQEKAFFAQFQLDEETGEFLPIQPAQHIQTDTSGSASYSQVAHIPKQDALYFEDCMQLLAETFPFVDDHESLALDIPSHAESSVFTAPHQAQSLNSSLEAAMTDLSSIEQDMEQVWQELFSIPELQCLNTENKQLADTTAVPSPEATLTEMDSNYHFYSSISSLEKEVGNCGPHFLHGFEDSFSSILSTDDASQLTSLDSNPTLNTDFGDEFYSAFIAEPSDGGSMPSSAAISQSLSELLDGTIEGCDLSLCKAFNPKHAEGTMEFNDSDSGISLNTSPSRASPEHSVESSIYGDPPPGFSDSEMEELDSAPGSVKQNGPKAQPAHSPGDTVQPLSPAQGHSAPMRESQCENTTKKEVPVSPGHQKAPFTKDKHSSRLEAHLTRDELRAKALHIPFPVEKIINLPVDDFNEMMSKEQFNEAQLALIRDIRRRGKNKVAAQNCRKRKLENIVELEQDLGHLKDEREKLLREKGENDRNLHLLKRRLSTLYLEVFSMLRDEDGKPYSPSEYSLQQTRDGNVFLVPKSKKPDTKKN
Method in brief: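 Mouse DAergic CATH.a cells treated at various concentrations for 3 h. Nuclei isolated by hypotonic HEPES buffer/NP-40 lysis, then nuclear proteins extracted in 400 mM NaCl HEPES buffer. Nrf2 Western blot with lamin B as nuclear marker, chemiluminescent detection, densitometry. At least duplicate cultures, expressed as fold induction over untreated control ± SEM.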

[2] = molecular target: T1, Nuclear factor erythroid 2-related factor 2 (Mus musculus); assay: Induction of Nrf2-dependent HO1 protein level in mouse BV-2 cells at 20 uM after 24 hrs by sandwich ELISA
Method in brief: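 Murine BV-2 microglia in DMEM/10% FBS, 2.0 × 10⁴ cells per well, treated at 20 μM for 24 h in triplicate. Lysates in NP-40 Tris buffer (pH 8.0) diluted tenfold; HO-1 measured by sandwich ELISA with HRP-streptavidin and Amplex Red fluorescence (ex 530/em 590 nm). Expressed as % of 0.04% DMSO vehicle control ± SEM; sulforaphane 5 μM as reference.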

[3] = Cytotoxicity against mouse CATH.a cells assessed as cell viability at 0.1 to 2 uM after 72 hrs by ATP assay
Method in brief: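 CATH.a cells seeded at 2.4 × 10⁴ cells/well, exposed to the agent alone for 72 h. Viability read as cellular ATP by CellTiter-Glo luminescence (2 min lysis, 10 min room temperature, 1 min read). At least duplicate cultures, percent of untreated control ± SEM.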

[4] = molecular target: T1, Nuclear factor erythroid 2-related factor 2 (Mus musculus); assay: Induction of Nrf2-dependent GCLM protein expression in mouse CATH.a cells at 0.1 uM after 24 hrs by western blot analysis
Method in brief: (§1)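 Cells (CATH.a) exposed to graded concentrations for 24 h, lysed in RIPA buffer with protease inhibitors. Equal protein separated on 10% SDS gel, blotted; primary antibodies overnight at 4 °C, HRP secondary, chemiluminescence. Densitometry normalized to β-actin. At least duplicate cultures, fold of untreated control ± SEM.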

[5] = molecular target: T1, Nuclear factor erythroid 2-related factor 2 (Mus musculus); assay: Induction of Nrf2-dependent HO1 gene expression in mouse CATH.a cells at 1 to 10 uM after 6 hrs by RT-PCR analysis relative to control
Method in brief: (§2)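 CATH.a cells grown in RPMI 1640 with 8% horse serum and 4% FBS, exposed to graded concentrations for 6 h. mRNA analysed by RT-PCR with gene-specific primers, products run on 1% agarose gel, band densitometry normalized to GAPDH. At least duplicate cultures; fold induction versus untreated control ± SEM.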

[6] = molecular target: T1, Nuclear factor erythroid 2-related factor 2 (Mus musculus); assay: Induction of Nrf2-dependent HO1 protein expression in mouse CATH.a cells at 0.1 uM after 24 hrs by western blot analysis; method in brief: as §1
[7] = molecular target: T1, Nuclear factor erythroid 2-related factor 2 (Mus musculus); assay: Induction of Nrf2-dependent GCLC gene expression in mouse CATH.a cells at 10 uM after 6 hrs by RT-PCR analysis relative to control; method in brief: as §2

fold change (FC) [1]: 3.5
Activity [2]: 382%
Activity [4]: inactive
fold change (FC) [5]: 3
Activity [6]: inactive
fold change (FC) [7]: 2.64
Compound: COc1ccccc1S(=O)(=O)/C=C/c1ccccc1Cl
Activity [3]: Non-toxic
